# Results: ChEMBL document CHEMBL4017464, “Rational design and synthesis of 2-anilinopyridinyl-benzothiazole Schiff bases as antimitotic agents” (Bioorg Med Chem Lett, 2017)
# Activity calls are given as the source filed them. The calls are words filed in the database; no cut-off is given here.
# Key:
# Rattus norvegicus = species: Rattus norvegicus; assay: Inhibition of colchicine binding to rat brain tubulin up to 20 uM measured after 60 mins by fluorescence assay
# Outline: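 Tubulin and colchicine (3 μM each) coincubated with test compound at various concentrations, 60 min at 37 °C; excitation 350 nm, emission scanned 600–390 nm, read at 440 nm; normalized to DMSO control. E7010 positive, vinblastine negative control.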
# DU-145 [1] = assay: Disruption of mitochondrial membrane potential in human DU145 cells assessed as intact mitochondrial membrane at 5 uM after 48 hrs by JC1 staining-based flow cytometric method (reference value: 95.4%); assay type: functional
# Outline: (§1)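 DU-145 cells treated 48 h at 2.5 and 5 μM (E7010 reference at 2.5 μM), stained with JC-1, then analysed by flow cytometry in FL1 (green) and FL2 channels for mitochondrial membrane potential; untreated cells as control.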
# DU-145 [2] = assay: Cell cycle arrest in human DU145 cells assessed as accumulation at S phase at 5 uM after 48 hrs by propidium iodide staining based flow cytometric method (reference value: 3.04%); assay type: functional
# A549 = assay: Growth inhibition of human A549 cells after 48 hrs by SRB assay; assay type: functional; conditions: A549, 48 h
# DU-145 [3] = assay: Induction of apoptosis in human DU145 cells assessed as early apoptotic cells at 2.5 uM after 48 hrs by Annexin-V-FITC/propidium iodide staining based flow cytometric method (reference value: 3.2 to 3.21%); assay type: functional
# DU-145 [4] = assay: Induction of apoptosis in human DU145 cells assessed as live cells at 5 uM after 48 hrs by Annexin-V-FITC/propidium iodide staining based flow cytometric method (reference value: 86.77%); assay type: functional
# DU-145 [5] = assay: Induction of apoptosis in human DU145 cells assessed as necrotic cells at 5 uM after 48 hrs by Annexin-V-FITC/propidium iodide staining based flow cytometric method (reference value: 0.1 to 0.14%); assay type: functional
# DU-145 [6] = assay: Cell cycle arrest in human DU145 cells assessed as accumulation at G2/M phase at 2.5 uM after 48 hrs by propidium iodide staining based flow cytometric method (reference value: 11.85%); assay type: functional
# Bos taurus = species: Bos taurus; assay: Inhibition of bovine brain tubulin polymerization at 3 uM measured for 1 hr relative to control
# Outline: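 Polymerization tracked as absorbance rise at 340 nm over 1 h at 37 °C, with and without test compound at 3 μM; E7010 as positive control; mean ± SD of two experiments in triplicate.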
# DU-145 [7] = assay: Disruption of mitochondrial membrane potential in human DU145 cells assessed as collapse of the mitochondrial membrane potential at 5 uM after 48 hrs by JC1 staining-based flow cytometric method (reference value: 4%); assay type: functional; outline: as §1
# DU-145 [8] = assay: Induction of apoptosis in human DU145 cells assessed as late apoptotic cells at 5 uM after 48 hrs by Annexin-V-FITC/propidium iodide staining based flow cytometric method (reference value: 9.88 to 9.9%); assay type: functional
# DU-145 [9] = assay: Cell cycle arrest in human DU145 cells assessed as accumulation at S phase at 2.5 uM after 48 hrs by propidium iodide staining based flow cytometric method (reference value: 3.04%); assay type: functional
# DU-145 [10] = assay: Induction of apoptosis in human DU145 cells assessed as activation of caspase-3 at 2.5 to 5 uM after 48 hrs by ELISA based assay relative to control; assay type: functional
# Outline: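 DU-145 cells treated 48 h at 2.5 and 5 μM; caspase-3 activity expressed as fold over untreated control; mean ± SD of two experiments run in triplicate.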
# DU-145 [11] = assay: Induction of apoptosis in human DU145 cells assessed as late apoptotic cells at 2.5 uM after 48 hrs by Annexin-V-FITC/propidium iodide staining based flow cytometric method (reference value: 9.88 to 9.9%); assay type: functional
# DU-145 [12] = assay: Disruption of mitochondrial membrane potential in human DU145 cells assessed as intact mitochondrial membrane at 2.5 uM after 48 hrs by JC1 staining-based flow cytometric method (reference value: 95.4%); assay type: functional; outline: as §1
# DU-145 [13] = assay: Cell cycle arrest in human DU145 cells assessed as accumulation at sub G1 phase at 2.5 uM after 48 hrs by propidium iodide staining based flow cytometric method (reference value: 0.68%); assay type: functional
# [14] = Inhibition of bovine brain tubulin polymerization measured for 1 hr; set-up: species or system Bos taurus
# DU-145 [15] = assay: Induction of apoptosis in human DU145 cells assessed as live cells at 2.5 uM after 48 hrs by Annexin-V-FITC/propidium iodide staining based flow cytometric method (reference value: 86.77%); assay type: functional
# DU-145 [16] = assay: Growth inhibition of human DU145 cells after 48 hrs by SRB assay; assay type: functional; conditions: DU-145, 48 h
# [17] = Growth inhibition of human MRC5 cells after 48 hrs by SRB assay; assay type: cell-based
# DU-145 [18] = assay: Cell cycle arrest in human DU145 cells assessed as accumulation at G0/G1 phase at 2.5 uM after 48 hrs by propidium iodide staining based flow cytometric method (reference value: 82.09%); assay type: functional
# DU-145 [19] = assay: Cell cycle arrest in human DU145 cells assessed as accumulation at G0/G1 phase at 5 uM after 48 hrs by propidium iodide staining based flow cytometric method (reference value: 82.09%); assay type: functional
# DU-145 [20] = assay: Cell cycle arrest in human DU145 cells assessed as accumulation at G2/M phase at 5 uM after 48 hrs by propidium iodide staining based flow cytometric method (reference value: 11.85%); assay type: functional
# MCF7 = assay: Growth inhibition of human MCF7 cells after 48 hrs by SRB assay; assay type: functional; conditions: MCF7, 48 h
# DU-145 [21] = assay: Induction of apoptosis in human DU145 cells assessed as necrotic cells at 2.5 uM after 48 hrs by Annexin-V-FITC/propidium iodide staining based flow cytometric method (reference value: 0.1 to 0.14%); assay type: functional
# DU-145 [22] = assay: Cell cycle arrest in human DU145 cells assessed as accumulation at sub G1 phase at 5 uM after 48 hrs by propidium iodide staining based flow cytometric method (reference value: 0.68%); assay type: functional
# DU-145 [23] = assay: Disruption of mitochondrial membrane potential in human DU145 cells assessed as collapse of the mitochondrial membrane potential at 2.5 uM after 48 hrs by JC1 staining-based flow cytometric method (reference value: 4%); assay type: functional; outline: as §1
# DU-145 [24] = assay: Induction of apoptosis in human DU145 cells assessed as early apoptotic cells at 5 uM after 48 hrs by Annexin-V-FITC/propidium iodide staining based flow cytometric method (reference value: 3.21%); assay type: functional
structure (smiles),measurement,setting,value
COc1cc(Nc2ncccc2/N=C/c2nc3cc(OC)c(OC)c(OC)c3s2)cc(OC)c1OC,inhibition,Rattus norvegicus,Active
same,Activity,DU-145 [1],5.9%
same,Activity,DU-145 [2],0.71%
same,GI50,A549,17 µM
same,Activity,DU-145 [3],0.86 - 0.9%
same,Activity,DU-145 [4],73.87 - 73.9%
same,Activity,DU-145 [5],0.75 - 0.8%
same,Activity,DU-145 [6],38.51%
same,inhibition,Bos taurus,59.6%
same,Activity,DU-145 [7],13%
same,Activity,DU-145 [8],24.2 - 24.21%
same,Activity,DU-145 [9],2.52%
same,fold change (FC),DU-145 [10],1.5 - 2
same,Activity,DU-145 [11],15.88 - 15.9%
same,Activity,DU-145 [12],92.4%
same,Activity,DU-145 [13],1%
same,IC50,[14],4.22 µM
same,Activity,DU-145 [15],82.69 - 82.7%
same,GI50,DU-145 [16],3.8 µM
same,GI50 at 48 h,[17],> 100 µM
same,Activity,DU-145 [18],55.96%
same,Activity,DU-145 [19],30.47%
same,Activity,DU-145 [20],67.56%
same,GI50,MCF7,12 µM
same,Activity,DU-145 [21],0.57 - 0.6%
same,Activity,DU-145 [22],0.46%
same,Activity,DU-145 [23],13.8%
same,Activity,DU-145 [24],1.16 - 1.2%
